Data taken from ChEMBL document CHEMBL1124838, “5-Hydroxytryptamine (5-HT3) receptor antagonists. 2. 1-Indolinecarboxamides” (J Med Chem, 1990).

Target: Serotonin 3 (5-HT3) receptor (Rattus norvegicus) (UniProt P35563+Q9JJ16)
Assay: Antagonist potency to 5-hydroxytryptamine 3 receptor was assayed by antagonism of the 5-HT-evoked reflex bradycardia [Bezold-Jarisch(BJ) reflex] in rats
Format: functional
How it was run: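 Male rats (260–290 g) anesthetized with urethane (1.25 g/kg ip); blood pressure and heart rate recorded. 5-HT given repeatedly at a submaximal 6 μg/kg iv, and heart-rate changes quantified. Test drug given iv before 5-HT. ID50 is the dose that cuts the 5-HT-evoked response to 50% of control.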

| Structure (SMILES) | ID50 [µg/kg] |
| --- | --- |
| CN1C2CCC1CC(NC(=O)N1CC3(CC3)c3ccccc31)C2 (centres undefined) | 3.5 |
| CN1C2CCC1CC(NC(=O)N1CCc3cc(Cl)ccc31)C2 (centres undefined) | > 10 |
| CN1C2CCCC1CC(NC(=O)c1nn(C)c3ccccc13)C2 (centres undefined) | 0.7 |
| Cc1cn(C(=O)NC2CC3CCC(C2)N3C)c2ccccc12 (centres undefined) | 1.6 |
| CN1C2CCC1CC(NC(=O)N1CC3(CCCCC3)c3ccccc31)C2 (centres undefined) | 3.6 |
| CCN1C2CCC1CC(NC(=O)N1CCc3ccccc31)C2 (centres undefined) | > 10 |
| CN1C2CCC1CC(NC(=O)N1CCCc3ccccc31)C2 (centres undefined) | > 100 |
| CN1C2CCC1CC(NC(=O)N1CC(c3ccccc3)c3ccccc31)C2 (centres undefined) | 1.8 |
| CC1N(C(=O)NC2CC3CCC(C2)N3C)c2ccccc2C1(C)C (centres undefined) | 1.4 |
| CC1c2ccccc2N(C(=O)NC2CC3CCC(C2)N3C)C1C (centres undefined) | 0.5 |
| CN1C2CCC1CC(NC(=O)N1CCc3cc([N+](=O)[O-])ccc31)C2 (centres undefined) | > 10 |
| CN1C2CCC1CC(NC(=O)C1=CC(C)(C)c3ccccc31)C2 (centres undefined) | 1 |
| CN1C2CCC1CC(NC(=O)n1cc(-c3ccccc3)c3ccccc31)C2 (centres undefined) | 5.1 |
| CCc1cn(C(=O)NC2CC3CCC(C2)N3C)c2ccccc12 (centres undefined) | 2 |
| CN1C2CCC1CC(OC(=O)N1CCc3ccccc31)C2 (centres undefined) | 4.3 |
| CN1C2CCC1CC(NC(=O)N1CC3(CCCC3)c3ccccc31)C2 (centres undefined) | 1.2 |
| CN1C2CCC1CC(NC(=O)n1ccc3ccccc31)C2 (centres undefined) | 7.1 |
| CN1C2CCC1CC(NC(=O)N1CCc3ccccc31)C2 (centres undefined) | 1.4 |
| CN1C2CCC1CC(NC(=O)N1CCc3cc(F)ccc31)C2 (centres undefined) | > 10 |
| CC1Cc2ccccc2N1C(=O)NC1CC2CCC(C1)N2C (centres undefined) | 0.8 |
| CC1CN(C(=O)NC2CC3CCC(C2)N3C)c2ccccc21 (centres undefined) | 3 |
| COc1ccc2c(c1)CCN2C(=O)NC1CC2CCC(C1)N2C (centres undefined) | > 10 |
| CN1C2CCCC1CC(NC(=O)N1CCc3ccccc31)C2 (centres undefined) | 12.5 |
| CCC1CN(C(=O)NC2CC3CCC(C2)N3C)c2ccccc21 (centres undefined) | 1.5 |
